ChEMBL document CHEMBL1250459, “Photoaffinity labeling of Ras converting enzyme 1 (Rce1p) using a benzophenone-containing peptide substrate” (Bioorg Med Chem, 2010)
Several values for one entry are separate records, joined by “and”; a condition that tells them apart may be missing. Equal entries are not always repeated. Where a SMILES comes first, the peptide text is derived from it. [ ]: non-standard residue; d: D form. The star is where a group is joined. X1 = O=[N+]([O-])c1cc([N+](=O)[O-])cc(*)c1; Farnesyl = CC(C)=CCC/C(C)=C/CC/C(C)=C/C*; 2Abz = Nc1ccccc1C(=O)O

Assays:
Assay type in all cases: cell membranes
[1] = target: T1, CAAX prenyl protease 2 (Saccharomyces cerevisiae S288c) (UniProt Q03530); test: (§1) Binding affinity to Rce1p in yeast membranes assessed as reduction in binding affinity at 0.75 uM after 30 mins by Western blotting in presence of 50 uM of (3S,6S,9S,12S,15S,18R,21S,24S,27S)-3,9,15-tris(4-aminobutyl)-24-sec-butyl-21-(4-(3,5-dinitrophenylamino)butyl)-12-((S)-1-hydroxyethyl)-6-(hydroxymethyl)-22-imino-27-(2-(methylthio)ethyl)-1,4,7,10,13,16,19,25-octaoxo-1-phenyl-18-(((2E,6E)-3,7,11-trimethyldodeca-2,6,10-trienylthio)methyl)-2,5,8,11,14,17,20,23,26-nonaazaoctacosan-28-oic acid; design: scale not given: the % may be the effect or the level left
T1 sequence (whole entry): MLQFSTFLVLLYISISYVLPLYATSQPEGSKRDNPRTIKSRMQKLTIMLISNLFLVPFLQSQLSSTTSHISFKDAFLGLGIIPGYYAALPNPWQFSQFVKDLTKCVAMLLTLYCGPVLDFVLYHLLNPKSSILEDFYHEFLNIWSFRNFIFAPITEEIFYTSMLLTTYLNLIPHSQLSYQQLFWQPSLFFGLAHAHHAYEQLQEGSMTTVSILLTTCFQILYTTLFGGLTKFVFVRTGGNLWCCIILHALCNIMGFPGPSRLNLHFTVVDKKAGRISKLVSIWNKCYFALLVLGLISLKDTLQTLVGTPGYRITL
Method in brief: (§2)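 Competition photolabelling: Rce1p-containing yeast membranes (0.25 μg/μL) with biotinylated benzophenone probe (0.75 μM) in 100 mM Hepes, 5 mM MgCl2, pH 7.5. Farnesylated competitor peptide added at 50 or 100 μM. UV photolysis 30 min at 4 °C, then streptavidin pull-down and anti-HA Western blot. Band intensities quantified by densitometry relative to the no-competitor reaction.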

[2] = target: T1, CAAX prenyl protease 2 (Saccharomyces cerevisiae S288c); test: as §1, with “100” for “50”; design: scale not given: the % may be the effect or the level left; method in brief: as §2
[3] = substrate: CC[C@H](C)[C@H](NC(=O)[C@H](CCCCNc1cc([N+](=O)[O-])cc([N+](=O)[O-])c1)NC(=O)[C@H](CSC/C=C(\C)CC/C=C(\C)CCC=C(C)C)NC(=O)[C@H](CCCCN)NC(=O)[C@@H](NC(=O)[C@H](CCCCN)NC(=O)[C@H](CO)NC(=O)[C@H](CCCCN)NC(=O)c1ccccc1N)[C@@H](C)O)C(=O)N[C@@H](CCSC)C(=O)O; test: (§3) Activity of Rce1p in yeast membranes assessed as enzyme-mediated Ca1a2X proteolysis measured every 30 to 60 seconds for 1 hr by spectrofluorimetric assay; conditions: Saccharomyces cerevisiae
[4] = substrate: CC[C@H](C)[C@H](NC(=O)[C@H](CCCCNc1cc([N+](=O)[O-])cc([N+](=O)[O-])c1)NC(=O)[C@H](CSC/C=C(\C)COCc1cccc(C(=O)c2ccccc2)c1)NC(=O)[C@H](CCCCN)NC(=O)[C@@H](NC(=O)[C@H](CCCCN)NC(=O)[C@H](CO)NC(=O)[C@H](CCCCN)NC(=O)c1ccccc1N)[C@@H](C)O)C(=O)N[C@@H](CCSC)C(=O)O; test: as §3; conditions: Saccharomyces cerevisiae
[5] = substrate: CC[C@H](C)[C@H](NC(=O)[C@H](CCCCNc1cc([N+](=O)[O-])cc([N+](=O)[O-])c1)NC(=O)[C@H](CSC/C=C(\C)COCc1cccc(C(=O)c2ccccc2)c1)NC(=O)[C@H](CCCCN)NC(=O)[C@@H](NC(=O)[C@H](CCCCN)NC(=O)[C@H](CO)NC(=O)[C@H](CCCCN)NC(=O)c1ccccc1N)[C@@H](C)O)C(=O)N[C@@H](CCSC)C(=O)O; test: Activity of Rce1p in yeast membranes assessed as enzyme-mediated Ca1a2X proteolysis per mg of protein measured every 30 to 60 seconds for 1 hr by spectrofluorimetric assay; conditions: Saccharomyces cerevisiae

Molecule | Activity [1] | Activity [2] | Km [3] | Km [4] | Vmax [5]
CC[C@H](C)[C@H](NC(=O)[C@H](CCCCNc1cc([N+](=O)[O-])cc([N+](=O)[O-])c1)NC(=O)[C@H](CSC/C=C(\C)CC/C=C(\C)CCC=C(C)C)NC(=O)[C@H](CCCCN)NC(=O)[C@@H](NC(=O)[C@H](CCCCN)NC(=O)[C@H](CO)NC(=O)[C@H](CCCCN)NC(=O)c1ccccc1N)[C@@H](C)O)C(=O)N[C@@H](CCSC)C(=O)O (H-[2Abz]KSKTKC(Farnesyl)K(X1)IM-OH) | 60% | 31% |  |  | 
CAAX prenyl protease 2 (Saccharomyces cerevisiae S288c), Q03530 (protein) MLQFSTFLVLLYISISYVLPLYATSQPEGSKRDNPRTIKSRMQKLTIMLISNLFLVPFLQSQLSSTTSHISFKDAFLGLGIIPGYYAALPNPWQFSQFVKDLTKCVAMLLTLYCGPVLDFVLYHLLNPKSSILEDFYHEFLNIWSFRNFIFAPITEEIFYTSMLLTTYLNLIPHSQLSYQQLFWQPSLFFGLAHAHHAYEQLQEGSMTTVSILLTTCFQILYTTLFGGLTKFVFVRTGGNLWCCIILHALCNIMGFPGPSRLNLHFTVVDKKAGRISKLVSIWNKCYFALLVLGLISLKDTLQTLVGTPGYRITL |  |  | 6.4 µM and 4 µM | 1.9 µM | 0.093 nmol/min/mg
